Compound activity as filed in PubChem.
Hits are enriched below; roughly 3.5% of the tested compounds scored in any of these assays.
RGS4 act: RGS4 potentiators or activators, primary screen, cell-based, HEK293 M3R inducible RGS4, calcium flux; AID 463111, 2010; actives 0.92% (n = 310,000); B-score at 10 µM; carbachol calcium flux Fluo4; active compounds read low;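 active means B-score of the integrated calcium signal more than 4 SD below the library mean, with starting fluorescence not abnormally high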;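 further: negative B-score means reduced calcium response which marks RGS4 activation or potentiation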
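Material: M3R-expressing HEK293 line, RGS4 induced by doxycycline | Schedule: Overnight RGS4 induction, 30 min dye load 37 °C, 20 min compound RT | Measured by: Fluo4 fluorescence kinetic imaging of calcium | Read-out: Integrated calcium ratio converted to B score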
MrgX1 antag: antagonists of human MrgX1 receptor, primary screen, HEK293 cells, Fluo-4 calcium flux | B-score at 10 µM | actives 1.3% (n = 310,000) | Mas-related G-protein coupled receptor member X1 (Homo sapiens), Q96LB2 | BAM8-22 antagonism; active compounds read low;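 active means calcium-response B-score plate-corrected more than 3 library SD below zero, starting fluorescence within 5 deviations, no agonist response on first addition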;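 further: peak minus trough fluorescence over baseline after final BAM8-22 challenge near maximal dose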
Target sequence (Q96LB2 whole entry, looked up): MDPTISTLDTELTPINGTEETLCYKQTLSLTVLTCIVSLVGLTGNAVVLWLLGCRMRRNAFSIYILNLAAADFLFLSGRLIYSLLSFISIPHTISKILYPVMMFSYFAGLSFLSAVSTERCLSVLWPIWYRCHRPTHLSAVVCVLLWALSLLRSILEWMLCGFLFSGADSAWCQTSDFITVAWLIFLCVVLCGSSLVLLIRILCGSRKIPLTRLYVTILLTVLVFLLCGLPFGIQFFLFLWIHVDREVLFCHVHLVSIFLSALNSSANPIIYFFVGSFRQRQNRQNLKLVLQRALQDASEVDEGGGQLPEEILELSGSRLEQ
MrgX1 agonist: agonists of human MrgX1 receptor, primary screen, HEK293 cells, Fluo-4 calcium flux | Fluo-4 calcium fluorescence, agonist mode; active compounds read high | B-score at 10 µM | actives 0.44% (n = 310,000);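 active means calcium response B-score plate-corrected fluorescence ratio at least 3 library SD, with starting fluorescence B-score inside 5 SD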
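Test system: Stable human MrgX1 HEK293 cell line | Schedule: Overnight plating before 1 h dye loading | Read-out basis: Baseline-normalised fluorescence change ratio, B-scored | Detection: Kinetic calcium dye fluorescence, Fluo-4 NW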
MrgX1 PAM: positive allosteric modulators of MrgX1, primary screen, HEK293 cells, Fluo-4 calcium flux; actives 0.63% (n = 310,000); Mas-related G-protein coupled receptor member X1 (Homo sapiens), Q96LB2; B-score at 10 µM; AID 588675, 2011; FDSS; active compounds read high;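 active means plate-corrected calcium response at least 3 library SD above typical, normal starting fluorescence, not activating the receptor alone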;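 further: compound read alongside a low EC10 to EC30 dose of BAM8-22 agonist; peak minus trough fluorescence over baseline measured at the second addition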
RGS4 block: RGS4 inhibitors, primary screen, cell-based, HEK293 M3R inducible RGS4, calcium flux; B-score at 10 µM; Fluo-4 calcium flux; active compounds read high; triggered by carbachol at its EC20; actives 0.45% (n = 310,000); Regulator of G-protein signaling 4 (Homo sapiens), P49798; AID 463165, 2010;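 active means B-score, a plate-corrected calcium signal, over three deviations above library mean, with baseline fluorescence within five deviations of library mean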;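 further: RGS4 expression induced by doxycycline in cells with stable M3 receptor; B-score is computed from the integrated fluorescence ratio over baseline after carbachol; higher B-score means a larger calcium signal and so more RGS4 inhibition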
Target sequence (P49798 whole entry, looked up): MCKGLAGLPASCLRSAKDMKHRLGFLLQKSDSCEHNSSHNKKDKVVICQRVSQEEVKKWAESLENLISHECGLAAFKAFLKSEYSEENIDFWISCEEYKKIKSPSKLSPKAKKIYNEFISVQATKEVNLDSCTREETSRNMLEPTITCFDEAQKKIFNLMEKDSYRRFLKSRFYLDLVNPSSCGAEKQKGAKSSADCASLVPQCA
MrgX1 ag confirm: MrgX1 receptor agonists, duplicate retest, confirmation, HEK293 cells, Fluo-4 calcium flux | actives 78% (n = 600) | AID 602412, 2012 | shares compounds with MrgX1 agonist | Fluo-4 calcium fluorescence, FDSS | activation, % at 10 µM;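 active means calcium signal rise, corrected for plate position, at least 3 library SD high, with starting brightness within 5 such deviations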
MrgX1 PAM conf: MrgX1 positive allosteric modulators, duplicate retest, confirmation, HEK293 cells, Fluo-4 calcium flux. shares compounds with MrgX1 PAM. Fluo-4 calcium fluorescence, FDSS. activation (ratio percentage), % at 10 µM. actives 13% (n = 1,200). AID 602413, 2012;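 active means ratio at least 3 SD above the weak peptide control, stable starting fluorescence, no direct agonism earlier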;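 further: compound followed by low BAM8-22 agonist challenge near EC20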
HEK293 Ca flux: nonspecific calcium signal in parental HEK293, confirmation, counter-screen for MrgX1 antagonist project, parental HEK293 cells, Fluo-4 calcium flux | shares compounds with MrgX1 antag | Fluo-4 calcium fluorescence, FDSS | fluorescence ratio F(max-min)/F0 at 10 µM | actives 2% (n = 4,000) | AID 624111, 2012;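 active means duplicate-averaged calcium fluorescence ratio at least three times the standard deviation of buffer wells, a nonspecific response in parental cells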
HEK293 Ca counter: calcium response in parental HEK293 cells, primary screen, counter-screen for MrgX1 allosteric activator project, cell-based, Fluo-4 calcium flux, duplicate; shares compounds with MrgX1 antag; Fluo-4 fluorescence ratio; active compounds read high; fluorescence ratio F(max-min)/F0 at 10 µM; actives 0.4% (n = 4,000); AID 624114, 2012;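 active means calcium fluorescence ratio, averaged over duplicates, at least 3 SD of the buffer-well ratio, meaning a nonspecific response in receptor-free cells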;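 further: untransfected parental HEK293 lacking MrgX1 used as counterscreen for MrgX1 allosteric activators; fluorescence change taken during the second addition on a kinetic imager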
HEK293 Ca cntr2: calcium response in parental HEK293 cells, primary screen, counter-screen for MrgX1 agonist project, cell-based, Fluo-4 calcium flux, duplicate, agonist mode; fluorescence ratio F(max-min)/F0 at 10 µM; actives 8.7% (n = 4,000); AID 624115, 2012; Fluo-4 calcium fluorescence (FDSS); active compounds read high; shares compounds with MrgX1 antag;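 active means calcium fluorescence ratio at least three times the spread of buffer wells, meaning a non-specific response in parental cells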
Each line names hits and unclear results; the compound was inactive in the other large screens (follow-up assays come after a bar, where shown).

Cc1ccc2[nH]c(C(=O)N3CCCCC3)cc2c1	MrgX1 PAM 17 | MrgX1 PAM conf inactive | HEK293 Ca flux inactive | HEK293 Ca counter inactive | HEK293 Ca cntr2 inactive
Cc1ccc2cc(CNC(C)C)c(=O)[nH]c2c1	none
COc1ccc(C2C=C(c3ccccc3)Nc3nnnn32)cc1 (stereo unspecified)	MrgX1 agonist 32.6 | MrgX1 ag confirm inactive | HEK293 Ca flux inactive | HEK293 Ca counter inactive | HEK293 Ca cntr2 inactive
O=C1CC2(CCN(C(=O)c3ccc(F)c(F)c3)CC2)Oc2ccccc21	none
O=C(NNC(=S)NC(=O)c1ccccc1[N+](=O)[O-])c1ccc(Cl)cc1Cl	MrgX1 agonist 71 | MrgX1 ag confirm 218% | HEK293 Ca flux inactive | HEK293 Ca counter inactive | HEK293 Ca cntr2 inactive
O=C(NC1CCCC1)c1nc2c(nnn2Cc2ccccc2Cl)c(=O)[nH]1	none
CC(=O)Cc1nsc(NC(=O)c2ccc(Br)o2)n1	MrgX1 PAM 7.4 | MrgX1 PAM conf inactive | HEK293 Ca flux inactive | HEK293 Ca counter inactive | HEK293 Ca cntr2 inactive
Cc1cccc(C(=O)NNC(=S)NC(=O)c2cccs2)c1	RGS4 act -7.1, MrgX1 agonist 137 | MrgX1 ag confirm 647% | HEK293 Ca flux inactive | HEK293 Ca counter inactive | HEK293 Ca cntr2 122
NC(Cc1ccc(Oc2ccc(O)cc2)cc1)C(=O)O (stereo unspecified)	none
O=C(NCc1ccc(Cl)cc1)C(=O)NCC1OCCN1S(=O)(=O)c1cc(F)ccc1F (stereo unspecified)	none
Cc1nc2sc(C(=O)c3ccccc3)c(N)c2c(C)c1C	none
Cc1[nH]nc2c1C1(C(=O)N(Cc3ccc(Cl)cc3)c3ccccc31)C(C#N)=C(N)O2 (stereo unspecified)	none
O=C(N/N=C/c1cc([N+](=O)[O-])cc(Br)c1O)C12CC3CCC(CC(C3)C1)C2	MrgX1 agonist 73 | MrgX1 ag confirm 174.6% | HEK293 Ca flux inactive | HEK293 Ca counter inactive | HEK293 Ca cntr2 92.3
Nc1nc(F)nc2c1ncn2[C@@H]1O[C@H](CO)[C@@H](O)[C@@H]1O	none
O=c1/c(=C/c2cccc3ccccc23)sc2ncnn12	none
CCOC(=O)CSCc1csc(CC(=O)Nc2ccccc2C)n1	none
O=C1CCc2cc(S(=O)(=O)N3CCCC3C(=O)NC3CCCCCCC3)ccc2N1 (stereo unspecified)	none
CCOC(=O)c1c(-c2ccccc2)nc2ccc(C)cn12	MrgX1 PAM 9.5 | MrgX1 PAM conf inactive | HEK293 Ca flux inactive | HEK293 Ca counter inactive | HEK293 Ca cntr2 inactive
O=C(CCn1c(=O)oc2ccccc21)NCc1cccs1	none
O/C(=C\c1ccc2ccccc2n1)c1ccncc1	MrgX1 agonist 64 | MrgX1 ag confirm 355% | HEK293 Ca flux inactive | HEK293 Ca counter inactive | HEK293 Ca cntr2 127
Cc1ccc(C)c(NC(=S)NCCSc2ccc(Cl)cc2)c1	none
CCOc1ccc(N=C2NC(=O)S/C2=C\c2ccc(N(C)C)cc2)cc1	MrgX1 agonist 26.9 | MrgX1 ag confirm 261.4% | HEK293 Ca flux 0.25 | HEK293 Ca counter inactive | HEK293 Ca cntr2 59.4
CN(Cc1cnccn1)Cc1nc(Cc2ccccc2F)no1	MrgX1 PAM 10 | MrgX1 PAM conf inactive | HEK293 Ca flux inactive | HEK293 Ca counter inactive | HEK293 Ca cntr2 inactive
CCOc1ccccc1NC(=O)c1csc(C)c1C	none
CN(CCc1ccccc1)C1CCCN(S(=O)(=O)c2cccc(F)c2)C1 (stereo unspecified)	none
NC(=O)c1ccsc1NC(=O)COC(=O)Cc1c[nH]c2ccccc12	MrgX1 PAM 8.9 | MrgX1 PAM conf 27% | HEK293 Ca flux inactive | HEK293 Ca counter inactive | HEK293 Ca cntr2 inactive
Cc1cccc(-n2cnc3cc(C(=O)N4CCc5ccccc54)ccc32)c1	MrgX1 PAM 7.5 | MrgX1 PAM conf inactive | HEK293 Ca flux inactive | HEK293 Ca counter inactive | HEK293 Ca cntr2 inactive
CCN(CC)c1ccc(C=C2C(=O)OC3(CCCC3)OC2=O)cc1	MrgX1 agonist 74.3 | MrgX1 ag confirm 439.5% | HEK293 Ca flux inactive | HEK293 Ca counter inactive | HEK293 Ca cntr2 110
O=C(O)C(Cc1ccccc1)N1C(=O)/C(=C/c2ccccc2)SC1=S (stereo unspecified)	none
N#Cc1nc(Cc2ccccc2)oc1NCc1ccccc1	MrgX1 agonist 31.3 | MrgX1 ag confirm 107.9% | HEK293 Ca flux inactive | HEK293 Ca counter inactive | HEK293 Ca cntr2 inactive
COc1cccc(-n2c(SCC(=O)NCC3CCCO3)nc3c([nH]c4ccccc43)c2=O)c1 (stereo unspecified)	MrgX1 agonist 30 | MrgX1 ag confirm 99% | HEK293 Ca flux inactive | HEK293 Ca counter inactive | HEK293 Ca cntr2 inactive
COc1cc(/C=C(\C#N)C(=O)Nc2ccccc2)ccc1OCCN1CCOCC1	none
C=C(C)Cn1c(-c2ccc(OC)cc2)nc2ccccc21	MrgX1 PAM 7 | MrgX1 PAM conf inactive | HEK293 Ca flux inactive | HEK293 Ca counter inactive | HEK293 Ca cntr2 inactive
O=C(NC(=S)NNC(=O)c1ccccc1O)c1ccccc1	MrgX1 agonist 93 | MrgX1 ag confirm 478% | HEK293 Ca flux inactive | HEK293 Ca counter inactive | HEK293 Ca cntr2 86
COc1ccc(CCN2CCCn3c2nc2c3c(=O)n(Cc3ccccc3F)c(=O)n2C)cc1OC	none
CCOC(=O)c1c(-c2ccc(C)o2)csc1NC(=O)CN1CCCCC1	none
Cc1cc(C)c(OCC(=O)OCC(=O)NCc2cccs2)c(C)c1	none
CN(CC(=O)Nc1ccccc1C(F)(F)F)C(=O)C1=COCCO1	none
Oc1ccc(NC(=S)Nc2ccc(O)cc2)cc1	MrgX1 PAM 10 | MrgX1 PAM conf inactive | HEK293 Ca flux inactive | HEK293 Ca counter inactive | HEK293 Ca cntr2 inactive
